Results on 1 compound are retold here after article PMC2853048 (Journal of medicinal chemistry, 2009).

One series relates to endogenous Gli1. The series can be described thus: Gli-mediated transcription reporter assay in Rh30 cells. The note with it: Rh30 cells without cotransfection of exogenous Gli1, 24 h, 10, 20 or 40 µM. It counts as cell-based. The essentials:
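Rh30 cells were grown in RPMI-1640 with 10% FBS at 37 °C, 5% CO2. At about 70% confluence they were transfected overnight with GliLuc-BS (500 ng/mL) and pRL-CMV (2.5 ng/mL) using Fugene6. Cells were replated, then dosed 18 h later for 24 h. Lysates were read by dual luciferase (firefly/Renilla). DMSO = 0% inhibition; triplicates, SE shown.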
Background: In a reporter assay the amount or activity of a reporter protein is the signal.

In another series the test system is C3H10T1/2 cells. The series is described as follows: Toxicity towards C3H10T1/2 cells in the reporter assay. It counts as cell-based, mouse. The note with it: data not shown.
A short description of series [1]: Stability of compounds in C3H10T1/2 cell cultures. It counts as in vitro ADME, mouse. The note with it: 24 hours.
For the next series, the system named is BJ-hTERT cells. The series is described as follows: Cell viability assay. It counts as cell-based. As to conditions: noncancerous human skin fibroblasts, 40 µM, 72 h. Put shortly: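 Cells plated in 384-well format 24 h before dosing. A 10-mM DMSO stock was diluted in EMEM to 160 µM (4×) and added in triplicate to a final 40 µM. Incubated 68 h at 37 °C, then Alamar Blue for 4 h at 37 °C. Fluorescence read at ex 510 / em 590 nm; viability expressed relative to DMSO control wells.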

The target of a further series is T1, human Gli1 (Homo sapiens, UniProt P08151).
T1 sequence (P08151 1-1106): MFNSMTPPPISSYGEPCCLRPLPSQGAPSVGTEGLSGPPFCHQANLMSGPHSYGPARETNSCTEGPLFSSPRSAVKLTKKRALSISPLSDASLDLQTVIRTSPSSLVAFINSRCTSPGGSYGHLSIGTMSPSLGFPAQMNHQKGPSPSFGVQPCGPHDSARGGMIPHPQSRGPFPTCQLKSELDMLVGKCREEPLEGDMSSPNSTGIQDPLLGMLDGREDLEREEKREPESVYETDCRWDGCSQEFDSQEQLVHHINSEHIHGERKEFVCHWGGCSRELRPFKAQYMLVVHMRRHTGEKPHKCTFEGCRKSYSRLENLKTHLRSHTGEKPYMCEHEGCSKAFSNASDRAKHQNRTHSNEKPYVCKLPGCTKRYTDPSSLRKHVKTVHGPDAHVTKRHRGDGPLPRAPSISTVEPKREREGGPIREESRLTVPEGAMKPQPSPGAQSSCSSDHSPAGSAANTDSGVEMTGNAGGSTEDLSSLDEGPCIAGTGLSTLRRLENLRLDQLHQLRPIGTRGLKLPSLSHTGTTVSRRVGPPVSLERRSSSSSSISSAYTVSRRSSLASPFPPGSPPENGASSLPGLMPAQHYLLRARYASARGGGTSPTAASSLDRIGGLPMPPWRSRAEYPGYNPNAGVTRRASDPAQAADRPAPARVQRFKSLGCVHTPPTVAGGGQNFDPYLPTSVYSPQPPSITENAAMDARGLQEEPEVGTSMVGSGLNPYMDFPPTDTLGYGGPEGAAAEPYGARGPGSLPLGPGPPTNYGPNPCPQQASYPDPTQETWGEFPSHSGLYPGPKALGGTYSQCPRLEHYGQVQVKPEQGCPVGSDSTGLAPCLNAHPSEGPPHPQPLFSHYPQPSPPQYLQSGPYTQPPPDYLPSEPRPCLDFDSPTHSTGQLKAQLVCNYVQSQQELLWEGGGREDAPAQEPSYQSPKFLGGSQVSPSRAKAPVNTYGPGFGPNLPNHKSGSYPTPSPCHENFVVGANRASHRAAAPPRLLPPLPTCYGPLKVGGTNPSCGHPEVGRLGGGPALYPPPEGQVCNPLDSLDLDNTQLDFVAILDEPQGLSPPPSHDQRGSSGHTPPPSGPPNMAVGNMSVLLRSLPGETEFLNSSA
The series can be described thus: Gli-mediated transcription reporter assay in C3H10T1/2 cells with exogenous Gli1. It counts as cell-based. As to conditions: Gli1-transfected C3H10T1/2 cells, 24 h, 20 µM or 40 µM.

A further series concerns exogenous Gli1 protein. The series is described as follows: Western blot of Gli1 protein levels in Gli1-transfected C3H10T1/2 cells. It counts as cell-based, human.

On to `C[C@H](C(=O)NCCc1ccc(O)cc1)c1cccc(C(=O)c2ccccc2)c1` [Compound 36, (S)-2-(3-Benzoylphenyl)-N-(4-hydroxyphenethyl)propanamide], for which the “inhibition of Gli-reporter activity in Rh30 cells, in words” value in the series on endogenous Gli1 was “downregulated”. Moreover, the “toxicity towards the C3H10T1/2 cells” value in the series with C3H10T1/2 cells is listed as “minimal toxicity as compared to 32”. In addition, in series [1], the “stability in the C3H10T1/2 cell cultures” value is listed as “stable”. The “cell viability / toxicity, BJ-hTERT” value in the series with BJ-hTERT cells is on record as “without showing toxicity”. Also, on human Gli1, the “inhibition of Gli1-mediated transcription (Gli-reporter activity), in words” value was “high activity”. Besides, the “exogenous Gli1 protein level” value in the series with exogenous Gli1 protein was “not reduced”.
